Assay results taken from ChEMBL document CHEMBL3425415, “An antibacterial ortho-quinone diterpenoid and its derivatives from Caryopteris mongolica” (2015).
Activity calls are given as the source filed them. The rule behind the calls is not given here.

Columns and labels:
Assay type in all cases: functional
[1] = system: Staphylococcus epidermidis; assay: Antibacterial activity against Staphylococcus epidermidis assessed as growth inhibition at 50 ug/disc after 24 hrs by disc diffusion method; conditions: for zone of inhibition at 50 µg/disc: read-out: DIZ
Procedure, shortened: (§1)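 Disc diffusion: 100 µL of each bacterial culture (10^6 CFU/mL), grown 18 h in nutrient broth, spread onto meat peptone agar in Petri dishes. Compound-loaded discs applied. Plates incubated 24 h at 37 °C. Inhibition zone diameter measured in mm. Treatments replicated 3-5 times, reported as mean ± S.E.M.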

[2] = system: Staphylococcus aureus; assay: Antibacterial activity against Staphylococcus aureus assessed as growth inhibition at 50 ug/disc after 24 hrs by disc diffusion method; conditions: for zone of inhibition at 50 µg/disc: read-out: DIZ; procedure, shortened: as §1
[3] = system: Enterococcus faecalis; assay: Antibacterial activity against Enterococcus faecalis assessed as growth inhibition at 50 ug/disc after 24 hrs by disc diffusion method; conditions: for zone of inhibition at 50 µg/disc: read-out: DIZ; procedure, shortened: as §1
[4] = system: Micrococcus luteus; assay: Antibacterial activity against Micrococcus luteus assessed as growth inhibition at 50 ug/disc after 24 hrs by disc diffusion method; conditions: for zone of inhibition at 50 µg/disc: read-out: DIZ; procedure, shortened: as §1
[5] = system: Micrococcus luteus; assay: Antibacterial activity against Micrococcus luteus assessed as growth inhibition at 5 ug/disc after 24 hrs by disc diffusion method; conditions: read-out: DIZ
Procedure, shortened: (§2)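 Disc diffusion: 100 µL inoculum (10^6 CFU/mL, grown 18 h in nutrient broth) spread on meat peptone agar plates; discs applied and incubated 24 h at 37 °C. Inhibition zone diameters measured in mm; 3-5 replicates, mean ± S.E.M.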

[6] = system: Staphylococcus epidermidis; assay: Antibacterial activity against Staphylococcus epidermidis assessed as growth inhibition at 5 ug/disc after 24 hrs by disc diffusion method; conditions: read-out: DIZ; procedure, shortened: as §2
[7] = system: Staphylococcus aureus; assay: Antibacterial activity against Staphylococcus aureus assessed as growth inhibition at 500 ug/disc after 24 hrs by disc diffusion method; conditions: for zone of inhibition at 500 µg/disc: read-out: DIZ; procedure, shortened: as §2
[8] = system: Enterococcus faecalis; assay: Antibacterial activity against Enterococcus faecalis assessed as growth inhibition at 5 ug/disc after 24 hrs by disc diffusion method; conditions: read-out: DIZ; procedure, shortened: as §2
[9] = system: Staphylococcus aureus; assay: Antibacterial activity against Staphylococcus aureus assessed as growth inhibition at 5 ug/disc after 24 hrs by disc diffusion method; conditions: read-out: DIZ; procedure, shortened: as §1
[10] = system: Micrococcus luteus; assay: Antibacterial activity against Micrococcus luteus assessed as growth inhibition at 500 ug/disc after 24 hrs by disc diffusion method; procedure, shortened: as §1
[11] = system: Staphylococcus epidermidis; assay: Antibacterial activity against Staphylococcus epidermidis assessed as growth inhibition at 500 ug/disc after 24 hrs by disc diffusion method; conditions: for zone of inhibition at 500 µg/disc: read-out: DIZ; procedure, shortened: as §1
[12] = system: Enterococcus faecalis; assay: Antibacterial activity against Enterococcus faecalis assessed as growth inhibition at 500 ug/disc after 24 hrs by disc diffusion method; conditions: read-out: DIZ; procedure, shortened: as §1
[13] = system: Staphylococcus epidermidis; assay: Antibacterial activity against Staphylococcus epidermidis assessed as growth inhibition at 25 ug/disc after 24 hrs by disc diffusion method; conditions: read-out: DIZ; procedure, shortened: as §1
[14] = system: Micrococcus luteus; assay: Antibacterial activity against Micrococcus luteus assessed as growth inhibition at 25 ug/disc after 24 hrs by disc diffusion method; conditions: read-out: DIZ; procedure, shortened: as §1
[15] = system: Enterococcus faecalis; assay: Antibacterial activity against Enterococcus faecalis assessed as growth inhibition at 25 ug/disc after 24 hrs by disc diffusion method; conditions: read-out: DIZ; procedure, shortened: as §1
[16] = system: Staphylococcus aureus; assay: Antibacterial activity against Staphylococcus aureus assessed as growth inhibition at 25 ug/disc after 24 hrs by disc diffusion method; conditions: read-out: DIZ; procedure, shortened: as §1

Compound: C[C@@H]1C[C@@]12C(=O)OC(=O)C1=C(C(=O)C[C@H]3C(C)(C)CCC[C@]13C)[C@H]2O
- growth inhibition (GI) [1]: inactive
- growth inhibition (GI) [2]: inactive
- growth inhibition (GI) [3]: inactive
- growth inhibition (GI) [4]: inactive

Compound: CC(C)c1cc2c(c(O)c1O)[C@@]1(C)CCCC(C)(C)[C@@H]1CC2=O [DEMETHYLCRYPTOJAPONOL]
- zone of inhibition at 50 µg/disc [1]: 13.7 mm
- zone of inhibition at 50 µg/disc [2]: 11.8 mm
- zone of inhibition at 5 µg/disc [5]: 13.5 mm
- zone of inhibition at 5 µg/disc [6]: 16 mm
- zone of inhibition at 50 µg/disc [3]: 11.3 mm
- zone of inhibition at 500 µg/disc [7]: 15.8 mm
- zone of inhibition at 50 µg/disc [4]: 9 mm
- zone of inhibition at 5 µg/disc [8]: 15.2 mm

Compound: CC1=C(C)[C@@H]2CC(=O)C3=C(C(=O)OC(=O)[C@@]4(C[C@H]4C)[C@@H]3O)[C@@]2(C)CC1
- growth inhibition (GI) [1]: inactive
- growth inhibition (GI) [2]: inactive
- growth inhibition (GI) [3]: inactive
- growth inhibition (GI) [4]: inactive

Compound: CC(C)c1cc2c(c(O)c1O)[C@@]1(C)CCCC(C)(C)[C@@H]1[C@@H](O)C2=O [6-ALPHA-HYDROXYDEMETHYL-CRYPTOJAPONOL]
- zone of inhibition at 50 µg/disc [1]: 11.5 mm
- zone of inhibition at 50 µg/disc [2]: 11 mm
- zone of inhibition at 5 µg/disc [5]: 17.7 mm
- zone of inhibition at 5 µg/disc [6]: 21.2 mm
- zone of inhibition at 50 µg/disc [3]: 13.8 mm
- zone of inhibition at 500 µg/disc [7]: 22.5 mm
- zone of inhibition at 50 µg/disc [4]: 9.1 mm
- zone of inhibition at 5 µg/disc [8]: 20.2 mm

Compound: NC[C@H]1O[C@H](O[C@H]2[C@H](O)[C@@H](O[C@H]3O[C@H](CO)[C@@H](O)[C@H](N)[C@H]3O)[C@H](N)C[C@@H]2N)[C@H](O)[C@@H](O)[C@@H]1O [KANAMYCIN]
- zone of inhibition at 5 µg/disc [5]: 16 mm
- zone of inhibition at 5 µg/disc [6]: 20.5 mm
- zone of inhibition at 5 µg/disc [9]: 16.3 mm
- zone of inhibition at 50 µg/disc [3]: 17.9 mm

Compound: C[C@H]1C[C@]12C(=O)OC(=O)C1=C(C(=O)C[C@H]3C(C)(C)CCC[C@]13C)[C@H]2O
- growth inhibition (GI) [1]: inactive
- growth inhibition (GI) [2]: inactive
- growth inhibition (GI) [10]: inactive
- growth inhibition (GI) [11]: inactive
- zone of inhibition at 500 µg/disc [12]: 9.6 mm
- growth inhibition (GI) [3]: inactive
- growth inhibition (GI) [7]: inactive
- growth inhibition (GI) [4]: inactive

Compound: CC(C)c1cc2c(c(O)c1O)[C@@]1(C)CCCC(C)(C)C1=C(O)C2=O [14-DEOXYCOLEON U]
- zone of inhibition at 50 µg/disc [1]: 10.2 mm
- zone of inhibition at 50 µg/disc [2]: 10.2 mm
- zone of inhibition at 500 µg/disc ([10]; read-out: DIZ): 14.8 mm
- zone of inhibition at 500 µg/disc [11]: 18.2 mm
- zone of inhibition at 500 µg/disc [12]: 16.8 mm
- zone of inhibition at 50 µg/disc [3]: 10.5 mm
- zone of inhibition at 500 µg/disc [7]: 17.8 mm
- zone of inhibition at 50 µg/disc [4]: 9 mm

Compound: CC1=C(C)[C@@H]2CC(=O)C3=C(C(=O)C(=O)[C@]4(C[C@@H]4C)[C@@H]3O)[C@@]2(C)CC1
- zone of inhibition at 50 µg/disc [1]: 24.1 mm
- zone of inhibition at 50 µg/disc [2]: 22.6 mm
- zone of inhibition at 25 µg/disc [13]: 23.2 mm
- zone of inhibition at 5 µg/disc [5]: 16.3 mm
- zone of inhibition at 25 µg/disc [14]: 27.9 mm
- zone of inhibition at 25 µg/disc [15]: 22 mm
- zone of inhibition at 5 µg/disc [6]: 15.9 mm
- zone of inhibition at 500 µg/disc [11]: 29.3 mm
- zone of inhibition at 5 µg/disc [9]: 12.9 mm
- zone of inhibition at 500 µg/disc [12]: 28.7 mm
- zone of inhibition at 50 µg/disc [3]: 24 mm
- zone of inhibition at 500 µg/disc [7]: 30.6 mm
- zone of inhibition at 5 µg/disc [8]: 23.2 mm
- zone of inhibition at 25 µg/disc [16]: 21.5 mm
